Measurements from ChEMBL document CHEMBL1154787, “Enaminonitrile in heterocyclic synthesis: synthesis and antimicrobial evaluation of some new pyrazole, isoxazole and pyrimidine derivatives incorporating a benzothiazole moiety” (2009).
Values after ≈ are worked out from the molar mass of the structure shown.

Experiments:
Format in all cases: functional
Pseudomonas aeruginosa [1] = test: Antibacterial activity against Pseudomonas aeruginosa after 24-48 hrs by microdilution susceptibility test
Outline: (§1)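 MIC by twofold serial dilution in wells, tested only for compounds giving inhibition zones >10 mm; microbial suspensions at 10⁶ CFU/mL inoculated into wells, incubated at 36 °C for 24–48 h, then MIC read.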

Escherichia coli [2] = test: Antibacterial activity against Escherichia coli after 24-48 hrs by microdilution susceptibility test; outline: as §1
Escherichia coli [3] = test: Antibacterial activity against Escherichia coli assessed as zone of inhibition diameter at 1 mg/mL after 24 hrs […]; conditions: read-out: DIZ
Outline: (§2)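 Agar diffusion: 5 mm sterile filter-paper disks loaded with test compound in DMF (1 mg/mL) placed on agar seeded with the bacterium, in triplicate; DMF alone as control; incubated 37 °C for 24 h; mean inhibition-zone diameter recorded in mm.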

Pseudomonas aeruginosa [4] = test: Antibacterial activity against Pseudomonas aeruginosa assessed as zone of inhibition diameter at 1 mg/mL after 24 hrs […]; conditions: read-out: DIZ; outline: as §2
Bacillus thuringiensis [5] = test: Antibacterial activity against Bacillus thuringiensis assessed as zone of inhibition diameter at 1 mg/mL after 24 hrs […]; conditions: read-out: DIZ; outline: as §2
Bacillus subtilis [6] = test: Antibacterial activity against Bacillus subtilis assessed as zone of inhibition diameter at 1 mg/mL after 24 hrs […]; conditions: read-out: DIZ; outline: as §2
Bacillus thuringiensis [7] = test: Antibacterial activity against Bacillus thuringiensis after 24-48 hrs by microdilution susceptibility test; outline: as §1
Bacillus subtilis [8] = test: Antibacterial activity against Bacillus subtilis after 24-48 hrs by microdilution susceptibility test; outline: as §1
Fusarium oxysporum [9] = test: Antifungal activity against Fusarium oxysporum assessed as zone of inhibition diameter at 1 mg/mL after 48 hrs […]; conditions: read-out: DIZ
Outline: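 Agar diffusion: 5 mm sterile filter-paper disks loaded with test compound in DMF (1 mg/mL) placed on agar seeded with the fungus, in triplicate; DMF alone as control; incubated at 37 °C for fungal plates; mean inhibition-zone diameter recorded in mm.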

Fusarium oxysporum [10] = test: Antifungal activity against Fusarium oxysporum after 24-48 hrs by microdilution susceptibility test; outline: as §1
Botrytis fabae = test: Antifungal activity against Botrytis fabae after 24-48 hrs by microdilution susceptibility test; outline: as §1

Compound | MIC (Pseudomonas aeruginosa [1]) | MIC (Escherichia coli [2]) | zone of inhibition at 1000 µg/mL (Escherichia coli [3]) | zone of inhibition at 1000 µg/mL (Pseudomonas aeruginosa [4]) | zone of inhibition at 1000 µg/mL (Bacillus thuringiensis [5]) | zone of inhibition at 1000 µg/mL (Bacillus subtilis [6]) | MIC (Bacillus thuringiensis [7]) | MIC (Bacillus subtilis [8]) | zone of inhibition at 1000 µg/mL (Fusarium oxysporum [9]) | MIC (Fusarium oxysporum [10]) | MIC (Botrytis fabae)
O=C(N[C@H](CO)[C@H](O)c1ccc([N+](=O)[O-])cc1)C(Cl)Cl [CHLORAMPHENICOL] | 6.25 µg/mL (≈ 19.3 µM) | 6.25 µg/mL (≈ 19.3 µM) | 37 mm | 37 mm | 37 mm | 37 mm | 6.25 µg/mL (≈ 19.3 µM) | 6.25 µg/mL (≈ 19.3 µM) | – | – | –
OC(Cn1cncn1)(Cn1cncn1)c1ccc(F)cc1F [FLUCONAZOLE] | – | – | – | – | – | – | – | – | 43 mm | 3.12 µg/mL (≈ 10.2 µM) | 3.12 µg/mL (≈ 10.2 µM)
N=c1c(C(=O)Nc2nc3ccccc3s2)cnc2ccccn12 | 50 µg/mL (≈ 156 µM) | 12.5 µg/mL (≈ 38.9 µM) | 31 mm | 19 mm | 31 mm | 37 mm | 12.5 µg/mL (≈ 38.9 µM) | 6.25 µg/mL (≈ 19.4 µM) | 25 mm | 25 µg/mL (≈ 77.8 µM) | 6.25 µg/mL (≈ 19.4 µM)
Nc1oncc1C(=O)Nc1nc2ccccc2s1 | 50 µg/mL (≈ 192 µM) | 50 µg/mL (≈ 192 µM) | 19 mm | 19 mm | 25 mm | 19 mm | 25 µg/mL (≈ 96.1 µM) | 50 µg/mL (≈ 192 µM) | 25 mm | 25 µg/mL (≈ 96.1 µM) | 6.25 µg/mL (≈ 24 µM)
CN[C@@H]1[C@H](O[C@H]2[C@H](O[C@H]3[C@H](O)[C@@H](O)[C@H](N=C(N)N)[C@@H](O)[C@@H]3N=C(N)N)O[C@@H](C)[C@]2(O)C=O)O[C@@H](CO)[C@H](O)[C@H]1O [STREPTOMYCIN] | 6.25 µg/mL (≈ 10.7 µM) | 6.25 µg/mL (≈ 10.7 µM) | 37 mm | 37 mm | 37 mm | 43 mm | 6.25 µg/mL (≈ 10.7 µM) | 3.12 µg/mL (≈ 5.37 µM) | – | – | –
N#C/C(=C\NNc1ccccc1)C(=O)Nc1nc2ccccc2s1 | 25 µg/mL (≈ 74.5 µM) | 12.5 µg/mL (≈ 37.3 µM) | 31 mm | 25 mm | 19 mm | 13 mm | 50 µg/mL (≈ 149 µM) | 100 µg/mL (≈ 298 µM) | 31 mm | 12.5 µg/mL (≈ 37.3 µM) | 6.25 µg/mL (≈ 18.6 µM)
Nc1ncc(C(=O)Nc2nc3ccccc3s2)c(N)n1 | 50 µg/mL (≈ 175 µM) | 25 µg/mL (≈ 87.3 µM) | 25 mm | 19 mm | 25 mm | 31 mm | 25 µg/mL (≈ 87.3 µM) | 12.5 µg/mL (≈ 43.7 µM) | 37 mm | 6.25 µg/mL (≈ 21.8 µM) | 3.12 µg/mL (≈ 10.9 µM)
Nc1c(C(=O)Nc2nc3ccccc3s2)cnc2nnnn12 | 50 µg/mL (≈ 160 µM) | 50 µg/mL (≈ 160 µM) | 19 mm | 19 mm | 31 mm | 43 mm | 12.5 µg/mL (≈ 40 µM) | 3.12 µg/mL (≈ 10 µM) | 37 mm | 6.25 µg/mL (≈ 20 µM) | 3.12 µg/mL (≈ 10 µM)
N#C/C(=C/N)C(=O)Nc1nc2ccccc2s1 | 100 µg/mL (≈ 409 µM) | 25 µg/mL (≈ 102 µM) | 25 mm | 13 mm | 19 mm | 13 mm | 50 µg/mL (≈ 205 µM) | 100 µg/mL (≈ 409 µM) | 31 mm | 12.5 µg/mL (≈ 51.2 µM) | 6.25 µg/mL (≈ 25.6 µM)
N=c1c(C(=O)Nc2nc3ccccc3s2)cnc2sccn12 | 6.25 µg/mL (≈ 19.1 µM) | 25 µg/mL (≈ 76.4 µM) | 25 mm | 37 mm | 25 mm | 31 mm | 25 µg/mL (≈ 76.4 µM) | 12.5 µg/mL (≈ 38.2 µM) | 25 mm | 25 µg/mL (≈ 76.4 µM) | 12.5 µg/mL (≈ 38.2 µM)
Nc1c(C(=O)Nc2nc3ccccc3s2)cnn1-c1ccccc1 | 50 µg/mL (≈ 149 µM) | 50 µg/mL (≈ 149 µM) | 19 mm | 19 mm | 19 mm | 31 mm | 50 µg/mL (≈ 149 µM) | 12.5 µg/mL (≈ 37.3 µM) | 19 mm | 50 µg/mL (≈ 149 µM) | 12.5 µg/mL (≈ 37.3 µM)
CN(C)/C=C(\C#N)C(=O)Nc1nc2ccccc2s1 | 50 µg/mL (≈ 184 µM) | 100 µg/mL (≈ 367 µM) | 13 mm | 19 mm | 25 mm | 13 mm | 25 µg/mL (≈ 91.8 µM) | 100 µg/mL (≈ 367 µM) | 25 mm | 25 µg/mL (≈ 91.8 µM) | 25 µg/mL (≈ 91.8 µM)
N#Cc1cncn(-c2nc3ccccc3s2)c1=O | 50 µg/mL (≈ 197 µM) | 50 µg/mL (≈ 197 µM) | 19 mm | 19 mm | 19 mm | 31 mm | 50 µg/mL (≈ 197 µM) | 12.5 µg/mL (≈ 49.2 µM) | 19 mm | 50 µg/mL (≈ 197 µM) | 12.5 µg/mL (≈ 49.2 µM)
Nc1[nH]ncc1C(=O)Nc1nc2ccccc2s1 | 12.5 µg/mL (≈ 48.2 µM) | 12.5 µg/mL (≈ 48.2 µM) | 31 mm | 31 mm | 19 mm | 31 mm | 50 µg/mL (≈ 193 µM) | 12.5 µg/mL (≈ 48.2 µM) | 37 mm | 6.25 µg/mL (≈ 24.1 µM) | 3.12 µg/mL (≈ 12.1 µM)
NC1=Nc2ccccc2NC=C1C(=O)Nc1nc2ccccc2s1 | 6.25 µg/mL (≈ 18.6 µM) | 25 µg/mL (≈ 74.5 µM) | 25 mm | 37 mm | 31 mm | 37 mm | 12.5 µg/mL (≈ 37.3 µM) | 6.25 µg/mL (≈ 18.6 µM) | 25 mm | 25 µg/mL (≈ 74.5 µM) | 12.5 µg/mL (≈ 37.3 µM)
N#C/C(=C\NN)C(=O)Nc1nc2ccccc2s1 | 25 µg/mL (≈ 96.4 µM) | 25 µg/mL (≈ 96.4 µM) | 25 mm | 25 mm | 19 mm | 13 mm | 50 µg/mL (≈ 193 µM) | 100 µg/mL (≈ 386 µM) | 19 mm | 50 µg/mL (≈ 193 µM) | 6.25 µg/mL (≈ 24.1 µM)
